Reference: ChEMBL document CHEMBL3351329, “Radiosynthesis and evaluation of an 18F-labeled positron emission tomography (PET) radioligand for metabotropic glutamate receptor subtype 4 (mGlu4)” (J Med Chem, 2014)
Activity calls are given as the source filed them. The rule behind the calls is not given here.

Experiments:
[1] = target: Metabotropic glutamate receptor 4 (Rattus norvegicus) (UniProt P31423); test: Displacement of [3H]ML128 from rat mGlu4 receptor expressed in CHO cells at 10 uM after 30 mins by liquid scintillation counting analysis; format: cell-based
In short: (§1)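 Whole freshly harvested CHO cells stably expressing rat mGlu4 (G418-selected), 50 000 per tube, incubated with 10 nM [3H]1 plus competitor (0.01 nM–10 μM) 30 min at room temperature. Cells pelleted at 4 °C, washed three times with cold medium, lysed in 0.5% NaOH at 56 °C, then counted by liquid scintillation. Nonspecific binding defined with 10 μM unlabeled 1. Triplicates.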

[2] = target: Metabotropic glutamate receptor 4 (Rattus norvegicus, UniProt P31423); test: Displacement of [3H]ML128 from rat mGlu4 receptor expressed in CHO cells after 30 mins by liquid scintillation counting analysis; format: cell-based; in short: as §1
[3] = test system: Striatum (Macaca mulatta); test: Drug uptake in rhesus monkey striatum at 189 MBq, iv after 40 mins by PET imaging analysis; conditions: in vivo
[4] = test system: Cortex; test: Drug uptake in Sprague-Dawley rat cortex at 37 MBq, iv administered 5 mins post MTEP.HCl challenge measured after 20 mins by PET imaging analysis; format: ADME, organism-based; conditions: in vivo
In short: (§2)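 Male Sprague–Dawley rats under 1.0–1.5% isoflurane/nitrous oxide received [18F]3 (37 MBq) via tail-vein catheter. Dynamic PET was acquired for 60 min, followed by CT for anatomy and attenuation correction. Regional brain time–activity curves were generated. For blocking, animals were given iv 5 min before tracer either 2·HCl 10 mg/kg in saline with 10% ethanol and 10% Tween20 (n = 4) or MTEP·HCl 10 mg/kg in 0.9% saline (n = 3).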

[5] = test system: Striatum; test: Drug uptake in Sprague-Dawley rat striatum at 37 MBq, iv administered 5 mins post N-(3-(difluoromethoxy)phenyl)-2-picolinamide hydrochloride challenge measured after 20 mins by PET imaging analysis; format: ADME, organism-based; conditions: in vivo; in short: as §2
[6] = test system: Thalamus; test: Drug uptake in Sprague-Dawley rat thalamus at 37 MBq, iv administered 5 mins post MTEP.HCl challenge measured after 20 mins by PET imaging analysis; format: ADME, organism-based; conditions: in vivo; in short: as §2
[7] = test system: Striatum; test: Drug uptake in Sprague-Dawley rat striatum at 37 MBq, iv administered 5 mins post MTEP.HCl challenge measured after 20 mins by PET imaging analysis; format: ADME, organism-based; conditions: in vivo; in short: as §2
[8] = test system: Cerebellum; test: Drug uptake in Sprague-Dawley rat cerebellum at 37 MBq, iv administered 5 mins post MTEP.HCl challenge measured after 20 mins by PET imaging analysis; format: ADME, organism-based; conditions: in vivo; in short: as §2
[9] = test system: Striatum (Macaca mulatta); test: Drug uptake in rhesus monkey striatum at 189 MBq, iv after 3 mins by PET imaging analysis; conditions: in vivo, 0.05 h
[10] = test system: Cortex; test: Drug uptake in Sprague-Dawley rat cortex at 37 MBq, iv after 20 mins by PET imaging analysis; format: ADME, organism-based; conditions: in vivo; in short: as §2
[11] = Drug uptake in rhesus monkey cerebellum at 189 MBq, iv after 40 mins by PET imaging analysis; conditions: in vivo
[12] = test system: Thalamus (Macaca mulatta); test: Drug uptake in rhesus monkey thalamus at 189 MBq, iv after 3 mins by PET imaging analysis; conditions: in vivo, 0.05 h
[13] = test system: Macaca mulatta; test: Drug uptake in rhesus monkey hippocampus at 189 MBq, iv after 40 mins by PET imaging analysis; conditions: in vivo
[14] = test system: Cerebellum (Macaca mulatta); test: Drug uptake in rhesus monkey cerebellum at 189 MBq, iv after 3 mins by PET imaging analysis; conditions: in vivo, 0.05 h
[15] = test system: Striatum (Macaca mulatta); test: Drug uptake in rhesus monkey striatum at 189 MBq, iv after 20 mins by PET imaging analysis; conditions: in vivo
[16] = test system: Hippocampus; test: Drug uptake in Sprague-Dawley rat hippocampus at 37 MBq, iv administered 5 mins post N-(3-(difluoromethoxy)phenyl)-2-picolinamide hydrochloride challenge measured after 20 mins by PET imaging analysis; format: ADME, organism-based; conditions: in vivo; in short: as §2
[17] = test system: Cerebellum (Macaca mulatta); test: Drug uptake in rhesus monkey cerebellum at 189 MBq, iv after 20 mins by PET imaging analysis; conditions: in vivo
[18] = test system: Cortex; test: Drug uptake in Sprague-Dawley rat cortex at 37 MBq, iv administered 5 mins post N-(3-(difluoromethoxy)phenyl)-2-picolinamide hydrochloride challenge measured after 20 mins by PET imaging analysis; format: ADME, organism-based; conditions: in vivo; in short: as §2
[19] = test system: Cerebellum; test: Drug uptake in Sprague-Dawley rat cerebellum at 37 MBq, iv administered 5 mins post N-(3-(difluoromethoxy)phenyl)-2-picolinamide hydrochloride challenge measured after 20 mins by PET imaging analysis; format: ADME, organism-based; conditions: in vivo; in short: as §2
[20] = test system: Hippocampus (Macaca mulatta); test: Drug uptake in rhesus monkey hippocampus at 189 MBq, iv after 3 mins by PET imaging analysis; conditions: in vivo, 0.05 h
[21] = test system: Brain; test: Drug uptake in Sprague-Dawley rat whole brain at 37 MBq, iv administered 5 mins post N-(3-(difluoromethoxy)phenyl)-2-picolinamide hydrochloride challenge measured after 20 mins by PET imaging analysis; format: ADME, organism-based; conditions: in vivo; in short: as §2
[22] = test system: Hippocampus; test: Drug uptake in Sprague-Dawley rat hippocampus at 37 MBq, iv after 20 mins by PET imaging analysis; format: ADME, organism-based; conditions: in vivo; in short: as §2
[23] = Drug metabolism in iv dosed rhesus monkey blood after 5 mins; conditions: in vivo
[24] = test system: Thalamus; test: Drug uptake in Sprague-Dawley rat thalamus at 37 MBq, iv after 20 mins by PET imaging analysis; format: ADME, organism-based; conditions: in vivo; in short: as §2
[25] = test system: Brain; test: Drug uptake in Sprague-Dawley rat whole brain at 37 MBq, iv after 20 mins by PET imaging analysis; format: ADME, organism-based; conditions: in vivo; in short: as §2
[26] = test system: Thalamus; test: Drug uptake in Sprague-Dawley rat thalamus at 37 MBq, iv administered 5 mins post N-(3-(difluoromethoxy)phenyl)-2-picolinamide hydrochloride challenge measured after 20 mins by PET imaging analysis; format: ADME, organism-based; conditions: in vivo; in short: as §2
[27] = test system: Hippocampus (Macaca mulatta); test: Drug uptake in rhesus monkey hippocampus at 189 MBq, iv after 20 mins by PET imaging analysis; conditions: in vivo
[28] = test system: Thalamus (Macaca mulatta); test: Drug uptake in rhesus monkey thalamus at 189 MBq, iv after 40 mins by PET imaging analysis; conditions: in vivo
[29] = test system: Cerebellum; test: Drug uptake in Sprague-Dawley rat cerebellum at 37 MBq, iv after 20 mins by PET imaging analysis; format: ADME, organism-based; conditions: in vivo; in short: as §2
[30] = test system: Brain; test: Drug uptake in Sprague-Dawley rat whole brain at 37 MBq, iv administered 5 mins post MTEP.HCl challenge measured after 20 mins by PET imaging analysis; format: ADME, organism-based; conditions: in vivo; in short: as §2
[31] = test system: Striatum; test: Drug uptake in Sprague-Dawley rat striatum at 37 MBq, iv after 20 mins by PET imaging analysis; format: ADME, organism-based; conditions: in vivo; in short: as §2
[32] = test system: Hippocampus; test: Drug uptake in Sprague-Dawley rat hippocampus at 37 MBq, iv administered 5 mins post MTEP.HCl challenge measured after 20 mins by PET imaging analysis; format: ADME, organism-based; conditions: in vivo; in short: as §2
[33] = Drug metabolism in iv dosed Sprague-Dawley rat blood after 5 mins; format: ADME, organism-based; conditions: read-out: Drug metabolism
[34] = test system: Thalamus (Macaca mulatta); test: Drug uptake in rhesus monkey thalamus at 189 MBq, iv after 20 mins by PET imaging analysis; conditions: in vivo
[35] = target: Metabotropic glutamate receptor 1 (Homo sapiens) (UniProt Q13255); test: Activity at human mGlu1 receptor expressed in CHO cells after 45 mins by intracellular inositol phosphates accumulation assay
[36] = target: Metabotropic glutamate receptor 8 (Homo sapiens) (UniProt O00222); test: Binding affinity to human mGlu8 receptor
[37] = target: Metabotropic glutamate receptor 5 (Homo sapiens) (UniProt P41594); test: Activity at human mGlu5 receptor expressed in CHO cells after 45 mins by intracellular inositol phosphates accumulation assay
Sequence of Metabotropic glutamate receptor 5 (Homo sapiens) (P41594 21-1212 limits assumed): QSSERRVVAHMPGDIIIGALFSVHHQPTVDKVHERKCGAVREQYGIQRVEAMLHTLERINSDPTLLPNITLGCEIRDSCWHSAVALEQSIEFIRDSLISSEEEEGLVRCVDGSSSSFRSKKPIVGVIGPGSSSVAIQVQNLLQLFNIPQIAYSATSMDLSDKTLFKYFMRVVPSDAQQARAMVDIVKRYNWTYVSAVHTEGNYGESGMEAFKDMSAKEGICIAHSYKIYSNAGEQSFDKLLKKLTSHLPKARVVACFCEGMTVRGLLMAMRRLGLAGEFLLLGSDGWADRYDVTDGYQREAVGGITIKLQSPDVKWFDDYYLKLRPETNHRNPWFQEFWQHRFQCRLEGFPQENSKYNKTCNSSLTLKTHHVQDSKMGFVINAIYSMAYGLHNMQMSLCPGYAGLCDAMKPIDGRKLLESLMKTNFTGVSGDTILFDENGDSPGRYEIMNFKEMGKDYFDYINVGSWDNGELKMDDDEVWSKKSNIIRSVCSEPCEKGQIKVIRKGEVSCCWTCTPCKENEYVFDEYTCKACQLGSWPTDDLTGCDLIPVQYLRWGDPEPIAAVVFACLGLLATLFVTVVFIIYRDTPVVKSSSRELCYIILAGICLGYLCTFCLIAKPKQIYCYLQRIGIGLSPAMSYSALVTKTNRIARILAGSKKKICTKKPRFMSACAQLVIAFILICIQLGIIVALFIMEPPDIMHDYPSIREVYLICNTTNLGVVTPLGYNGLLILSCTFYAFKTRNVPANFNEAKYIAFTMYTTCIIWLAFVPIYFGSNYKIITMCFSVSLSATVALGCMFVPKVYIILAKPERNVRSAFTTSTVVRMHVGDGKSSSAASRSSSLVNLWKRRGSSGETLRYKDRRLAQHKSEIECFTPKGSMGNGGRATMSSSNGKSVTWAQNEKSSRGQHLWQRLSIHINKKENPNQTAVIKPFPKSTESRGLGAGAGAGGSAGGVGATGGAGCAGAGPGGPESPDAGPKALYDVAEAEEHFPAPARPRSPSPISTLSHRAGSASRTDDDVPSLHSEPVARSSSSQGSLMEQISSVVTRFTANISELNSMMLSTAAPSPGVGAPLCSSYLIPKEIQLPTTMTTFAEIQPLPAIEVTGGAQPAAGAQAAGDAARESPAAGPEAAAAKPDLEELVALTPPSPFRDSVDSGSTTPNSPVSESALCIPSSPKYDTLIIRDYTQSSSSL

Sequence of Metabotropic glutamate receptor 4 (P31423 whole entry): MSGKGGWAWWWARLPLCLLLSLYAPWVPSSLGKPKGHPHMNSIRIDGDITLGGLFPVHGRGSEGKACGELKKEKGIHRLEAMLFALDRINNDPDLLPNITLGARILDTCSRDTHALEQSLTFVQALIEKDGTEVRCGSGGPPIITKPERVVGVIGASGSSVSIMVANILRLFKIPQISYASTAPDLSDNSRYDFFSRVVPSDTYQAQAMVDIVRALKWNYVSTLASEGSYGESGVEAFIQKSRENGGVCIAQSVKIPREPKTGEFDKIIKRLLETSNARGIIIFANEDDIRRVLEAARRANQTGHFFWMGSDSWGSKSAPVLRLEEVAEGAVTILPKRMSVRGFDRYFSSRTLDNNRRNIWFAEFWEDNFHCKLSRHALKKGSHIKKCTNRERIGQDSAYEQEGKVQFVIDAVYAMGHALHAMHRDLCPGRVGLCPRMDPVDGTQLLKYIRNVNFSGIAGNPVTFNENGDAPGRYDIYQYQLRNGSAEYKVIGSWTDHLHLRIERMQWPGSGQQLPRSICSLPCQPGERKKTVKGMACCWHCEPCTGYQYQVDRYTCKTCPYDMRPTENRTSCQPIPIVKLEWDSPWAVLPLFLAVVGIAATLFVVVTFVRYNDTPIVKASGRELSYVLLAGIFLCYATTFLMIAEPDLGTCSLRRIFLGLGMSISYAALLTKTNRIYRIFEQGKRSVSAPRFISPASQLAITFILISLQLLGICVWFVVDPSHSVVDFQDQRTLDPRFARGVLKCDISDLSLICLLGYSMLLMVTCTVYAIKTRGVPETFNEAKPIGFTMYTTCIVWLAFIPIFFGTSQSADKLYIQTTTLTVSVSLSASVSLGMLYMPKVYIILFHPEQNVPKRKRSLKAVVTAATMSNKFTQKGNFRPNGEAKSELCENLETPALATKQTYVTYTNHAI
Sequence of Metabotropic glutamate receptor 4 (Rattus norvegicus) (P31423 whole entry): as above
Sequence of Metabotropic glutamate receptor 8 (Homo sapiens) (O00222 whole entry): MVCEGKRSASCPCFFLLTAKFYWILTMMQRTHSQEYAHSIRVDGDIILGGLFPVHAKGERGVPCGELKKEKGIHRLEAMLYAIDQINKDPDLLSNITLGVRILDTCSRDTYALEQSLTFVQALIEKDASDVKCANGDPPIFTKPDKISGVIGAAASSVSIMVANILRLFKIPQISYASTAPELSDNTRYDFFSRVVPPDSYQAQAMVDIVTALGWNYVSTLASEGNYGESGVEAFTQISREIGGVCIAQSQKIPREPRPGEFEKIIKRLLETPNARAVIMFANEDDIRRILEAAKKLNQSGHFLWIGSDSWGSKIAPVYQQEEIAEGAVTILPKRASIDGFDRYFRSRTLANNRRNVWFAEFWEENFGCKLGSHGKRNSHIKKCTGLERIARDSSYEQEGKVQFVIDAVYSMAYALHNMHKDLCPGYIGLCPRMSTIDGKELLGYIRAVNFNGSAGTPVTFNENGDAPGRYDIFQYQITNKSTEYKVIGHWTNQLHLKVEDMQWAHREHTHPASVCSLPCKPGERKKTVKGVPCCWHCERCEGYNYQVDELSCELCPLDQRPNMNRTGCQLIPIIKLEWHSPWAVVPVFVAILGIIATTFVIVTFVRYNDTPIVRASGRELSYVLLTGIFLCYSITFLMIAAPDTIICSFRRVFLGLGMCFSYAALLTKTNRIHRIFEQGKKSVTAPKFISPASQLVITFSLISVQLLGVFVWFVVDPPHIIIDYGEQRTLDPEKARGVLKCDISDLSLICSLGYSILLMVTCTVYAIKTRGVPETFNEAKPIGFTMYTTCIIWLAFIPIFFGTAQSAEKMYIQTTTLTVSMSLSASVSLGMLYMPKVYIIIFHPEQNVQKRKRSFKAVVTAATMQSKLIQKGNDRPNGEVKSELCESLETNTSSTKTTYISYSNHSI
Sequence of Metabotropic glutamate receptor 1 (Homo sapiens) (Q13255 19-1194 limits assumed): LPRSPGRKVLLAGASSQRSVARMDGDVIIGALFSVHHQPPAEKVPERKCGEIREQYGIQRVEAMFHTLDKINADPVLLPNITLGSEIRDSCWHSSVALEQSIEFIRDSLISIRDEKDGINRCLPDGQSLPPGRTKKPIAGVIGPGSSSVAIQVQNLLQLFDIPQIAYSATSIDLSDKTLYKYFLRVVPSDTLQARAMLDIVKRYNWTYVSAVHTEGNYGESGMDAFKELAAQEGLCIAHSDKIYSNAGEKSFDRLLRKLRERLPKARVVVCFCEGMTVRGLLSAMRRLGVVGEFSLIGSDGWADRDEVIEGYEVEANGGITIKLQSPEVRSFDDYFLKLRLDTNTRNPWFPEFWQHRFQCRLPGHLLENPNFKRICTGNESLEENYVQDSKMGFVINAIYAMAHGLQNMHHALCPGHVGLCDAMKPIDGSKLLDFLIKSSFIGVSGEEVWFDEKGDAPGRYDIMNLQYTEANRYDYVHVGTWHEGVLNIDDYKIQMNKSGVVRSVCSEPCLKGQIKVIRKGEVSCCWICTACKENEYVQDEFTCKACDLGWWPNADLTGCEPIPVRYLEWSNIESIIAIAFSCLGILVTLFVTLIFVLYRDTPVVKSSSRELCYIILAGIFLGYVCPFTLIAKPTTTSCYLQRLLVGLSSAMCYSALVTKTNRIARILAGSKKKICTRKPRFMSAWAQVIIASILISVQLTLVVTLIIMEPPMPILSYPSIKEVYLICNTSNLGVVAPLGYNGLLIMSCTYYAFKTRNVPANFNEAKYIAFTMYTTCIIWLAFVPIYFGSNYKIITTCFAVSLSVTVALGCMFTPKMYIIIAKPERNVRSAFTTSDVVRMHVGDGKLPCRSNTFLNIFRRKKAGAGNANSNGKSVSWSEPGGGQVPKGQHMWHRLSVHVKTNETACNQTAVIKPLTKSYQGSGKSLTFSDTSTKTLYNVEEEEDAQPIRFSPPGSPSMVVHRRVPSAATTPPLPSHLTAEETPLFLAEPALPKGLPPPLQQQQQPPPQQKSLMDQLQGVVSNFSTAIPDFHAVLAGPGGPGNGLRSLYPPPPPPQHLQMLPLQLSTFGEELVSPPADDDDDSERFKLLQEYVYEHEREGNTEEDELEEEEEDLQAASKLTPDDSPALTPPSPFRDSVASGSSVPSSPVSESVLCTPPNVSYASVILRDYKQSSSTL

O=C(Nc1ccc(N2C(=O)c3cccc(I)c3C2=O)c(Cl)c1)c1ccccn1
inhibition [1]: 96% | IC50 ([2]; read-out: IC50): 26.3 nM | IC50 ([2]; read-out: pIC50 (converted)): 29.5 nM

COc1cc(NC(=O)c2ccccn2)ccc1Cl
inhibition [1]: 100%

O=C(Nc1ccc(N2C(=O)c3cccc([18F])c3C2=O)c(Cl)c1)c1ccccn1
Drug uptake [3]: Active | Drug uptake [4]: Active | Drug uptake [5]: Active | Drug uptake [6]: Active | Drug uptake [7]: Active | Drug uptake [8]: Active | Drug uptake [9]: Active | Drug uptake [10]: Active | Drug uptake [11]: Active | Drug uptake [12]: Active | Drug uptake [13]: Active | Drug uptake [14]: Active | Drug uptake [15]: 50% | Drug uptake [16]: Active | Drug uptake [17]: 50% | Drug uptake [18]: Active | Drug uptake [19]: Active | Drug uptake [20]: Active | Drug uptake [21]: Active | Drug uptake [22]: Active | Stability [23]: Unstable | Drug uptake [24]: Active | Drug uptake [25]: Active | Drug uptake [26]: Active | Drug uptake [27]: 50% | Drug uptake [28]: Active | Drug uptake [29]: Active | Drug uptake [30]: Active | Drug uptake [31]: Active | Drug uptake [32]: Active | metabolised at 5 min [33]: 90% | Drug uptake [34]: 50%

Cc1cccc2c1C(=O)N(c1ccc(NC(=O)c3ccccn3)cc1Cl)C2=O
inhibition [1]: 99.4% | IC50 ([2]; read-out: IC50): 4.2 nM

O=C(Nc1cccc(OC(F)F)c1)c1ccccn1
inhibition [1]: 99.1%

O=C(Nc1ccc(N2C(=O)c3cccc(Br)c3C2=O)c(Cl)c1)c1ccccn1
inhibition [1]: 96.6% | IC50 ([2]; read-out: IC50): 11.8 nM

O=C(Nc1ccc(N2C(=O)c3cccc(F)c3C2=O)c(Cl)c1)c1ccccn1
Activity [35]: Active | inhibition [1]: 99.4% | Activity [36]: Active | IC50 ([2]; read-out: IC50): 5.1 nM | Activity [37]: Active
